# MrgX1 antag: antagonists of human MrgX1 receptor, primary screen, HEK293 cells, Fluo-4 calcium flux; BAM8-22 antagonism; active compounds read low; B-score at 10 µM; 310,000 compounds, 1.3% hits; AID 588676, 2011;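 active = calcium-response B-score plate-corrected more than 3 library SD below zero, starting fluorescence within 5 deviations, no agonist response on first addition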;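 note: peak minus trough fluorescence over baseline after final BAM8-22 challenge near maximal dose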
# Target sequence (Q96LB2 whole entry, looked up): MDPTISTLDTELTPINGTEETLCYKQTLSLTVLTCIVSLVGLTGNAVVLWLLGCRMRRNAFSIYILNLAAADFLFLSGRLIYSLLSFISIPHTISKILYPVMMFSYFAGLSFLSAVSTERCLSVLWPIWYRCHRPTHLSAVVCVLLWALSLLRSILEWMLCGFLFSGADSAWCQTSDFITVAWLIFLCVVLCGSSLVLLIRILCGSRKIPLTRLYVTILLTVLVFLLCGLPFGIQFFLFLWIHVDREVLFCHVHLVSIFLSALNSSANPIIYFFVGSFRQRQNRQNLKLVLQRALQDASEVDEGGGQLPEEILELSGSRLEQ
# MrgX1 agonist: agonists of human MrgX1 receptor, primary screen, HEK293 cells, Fluo-4 calcium flux; Mas-related G-protein coupled receptor member X1 (Homo sapiens), Q96LB2; Fluo-4 calcium fluorescence, agonist mode; active compounds read high; B-score at 10 µM; 310,000 compounds, 0.44% hits; AID 588627, 2011;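 active = calcium response B-score plate-corrected fluorescence ratio at least 3 library SD, with starting fluorescence B-score inside 5 SD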
#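 times = overnight plating, then 30 min 37 °C plus 30 min room-temperature dye loading | assay system = stable human MrgX1 HEK293 cell line | input = fifteen thousand cells per well | signal = kinetic calcium dye fluorescence, Fluo-4 NW | dosing = compound delivered in addition one of three | read-out = B-scored fluorescence response ratio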
# RGS4 block: RGS4 inhibitors, primary screen, cell-based, HEK293 M3R inducible RGS4, calcium flux. Fluo-4 calcium flux; active compounds read high; triggered by carbachol at its EC20. B-score at 10 µM. 310,000 compounds, 0.45% hits;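 active = B-score, a plate-corrected calcium signal, over three deviations above library mean, with baseline fluorescence within five deviations of library mean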;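 note: RGS4 expression induced by doxycycline in cells with stable M3 receptor; B-score is computed from the integrated fluorescence ratio over baseline after carbachol; higher B-score means a larger calcium signal and so more RGS4 inhibition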
# Target sequence (P49798 whole entry, looked up): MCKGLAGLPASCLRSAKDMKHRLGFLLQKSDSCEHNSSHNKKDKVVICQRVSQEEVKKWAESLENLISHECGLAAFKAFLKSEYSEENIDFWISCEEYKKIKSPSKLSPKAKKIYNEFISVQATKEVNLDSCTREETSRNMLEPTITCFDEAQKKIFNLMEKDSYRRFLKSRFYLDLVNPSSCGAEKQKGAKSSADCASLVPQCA
# MrgX1 PAM: positive allosteric modulators of MrgX1, primary screen, HEK293 cells, Fluo-4 calcium flux | FDSS; active compounds read high | B-score at 10 µM | 310,000 compounds, 0.63% hits | Mas-related G-protein coupled receptor member X1 (Homo sapiens), Q96LB2;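 active = plate-corrected calcium response at least 3 library SD above typical, normal starting fluorescence, not activating the receptor alone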;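 note: compound read alongside a low EC10 to EC30 dose of BAM8-22 agonist; peak minus trough fluorescence over baseline measured at the second addition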
# RGS4 pot: RGS4 potentiators or activators, primary screen, cell-based, HEK293 M3R inducible RGS4, calcium flux. carbachol calcium flux Fluo4; active compounds read low. B-score at 10 µM. 310,000 compounds, 0.92% hits;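 active = B-score of the integrated calcium signal more than 4 SD below the library mean, with starting fluorescence not abnormally high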;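 note: negative B-score means reduced calcium response which marks RGS4 activation or potentiation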
#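 System: HEK293 FlpIn-TREx cells, stable M3R, doxycycline-inducible RGS4. Timing: overnight RGS4 induction, 30 min dye load 37 °C, 20 min compound RT. Also added: carbachol, ECmax concentration. Measured by: Fluo4 fluorescence kinetic imaging of calcium. Evaluation: integrated calcium ratio converted to B score.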
# RGS4 activ val: reduced carbachol calcium response, RGS4-induced M3R cells, confirmation, RGS4 activator project, cell-based, HEK293 M3R/RGS4 inducible, calcium flux, duplicate; shares compounds with RGS4 pot; carbachol calcium flux Fluo4; inhibition, % at 10 µM; 1,100 compounds, 89% hits;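 active = inhibition above 3 SD of the buffer control wells, cut at about 41% in these data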;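 note: signal is the integrated peak-minus-minimum Fluo4 fluorescence over baseline ratio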
# RGS4 act ctr: activity in cells without induced RGS4 expression | shares compounds with RGS4 pot | HEK293 M3R non-induced RGS4, Fluo4 calcium flux; after carbachol challenge at its EC90 | inhibition, % at 10 µM | 1,100 compounds, 82% hits | AID 602283;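 active = inhibition exceeding 3 SD of buffer-only control wells, cut at about 26% in these data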;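 note: percent drop in integrated peak-minus-baseline over baseline Fluo4 ratio after carbachol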
# Hits are given with their value; . = inactive; / = not tested or not shown. This is a sample that favours compounds with a hit; in the whole collection about 3.5% have one here.
SMILES,MrgX1 antag,MrgX1 agonist,RGS4 block,MrgX1 PAM,RGS4 pot,RGS4 activ val,RGS4 act ctr
Cc1cc(C)n2nc(SCc3nnc(SCCCCl)o3)nc2n1,.,.,.,.,-7.71,77.5,34.8
OC(C#CCN1CCCC1)(c1ccccc1)c1cccc(F)c1 (stereo not given),.,.,.,.,-8.39,91.5,95.8
Cc1ccc(-c2csc(=Nc3cccnc3)n2CCCn2ccnc2)cc1C,.,.,.,.,-8.81,92.0,93.3
COc1c(C)cc(Br)cc1C(=O)Nc1cccc(-c2nc3ncccc3o2)c1,.,.,.,.,-8.26,93.5,73.8
CCCCn1c(N)c(N(CC(C)C)C(=O)C2CCN(S(=O)(=O)c3ccc(C)cc3C)CC2)c(=O)[nH]c1=O,.,.,.,.,.,/,/
Cc1ccccc1OCC(=O)NC(=S)Nc1ccccc1N1CCN(S(C)(=O)=O)CC1,.,.,.,.,-9.1,62,.
Cc1cccc([C@@H]2[C@@H]3C(=O)N(Cc4ccccc4)C(=O)[C@@H]3[C@]3(C)C(=O)N(c4cccc(Cl)c4)C(=O)N23)c1,.,.,.,.,.,/,/
COc1ccc(CCNC(=O)C(=O)NCc2cccs2)cc1OC,.,.,.,.,.,/,/
C(#CCN1CCCC1)CC(c1ccccc1)c1ccccc1,.,.,.,.,-13.3,92.5,93.3
Cc1cc[n+](-c2ccccc2)c2ccccc12,.,.,.,.,.,/,/
CCOC(=O)c1sc(NC(=O)CSc2nncn2C)nc1C,.,.,.,.,.,/,/
CCC(CC)C(=O)Nc1cccc(C(=O)N2CCOCC2)c1,.,.,.,.,-10,.,.
C/C(=N\Nc1ccc(Cl)c(C(=O)O)c1)c1ccc[nH]1,.,.,.,.,.,/,/
Cc1ccccc1-c1nn2c(-c3ccccc3)nnc2s1,.,.,.,.,-7.72,.,.
CCOC(=O)C1=C(C)OC(N)=C(C#N)C1c1cc2c(cc1Br)OCO2 (stereo not given),.,.,.,.,-8.74,90.0,65.3
Cc1cccc(NC(=O)CSc2nc3ccccc3o2)c1,.,.,.,.,.,/,/
O=C(Nc1ccccc1C(=O)O)c1cc(S(=O)(=O)N2CCCCCC2)ccc1Cl,.,.,.,.,-8.4,.,.
COC(=O)c1ccc(CNC(=O)CSc2nc3sc(C)c(C)c3c(=O)n2C)o1,.,.,.,.,-8.2,50,.
CC(=O)/C(C(=N)N1CCN(C(c2ccccc2)c2ccccc2)CC1)=C(\C)O,.,.,.,.,-9.2,81,84
Cc1cccc(N2CCN(C(=O)c3ccc4c(c3)OCCO4)CC2)c1C,.,.,.,.,.,/,/
CCN(CC(=O)Nc1ccc(NC(C)=O)cc1)C(=O)COc1ccc2ccccc2c1,.,.,.,.,.,/,/
O=C(COc1ccccc1)N1CCN(c2nnc(-c3ccccc3)c3ccccc23)CC1,.,.,.,.,.,/,/
CCN(CC)CCNC(C(=O)Nc1cccc(C(C)=O)c1)c1ccccc1 (stereo not given),-5,.,.,.,-13,90,45
c1ccc(Cn2c(-c3ccccc3)c[n+]3c2SCCC3)cc1,.,.,.,.,-11,92,89
C=C1CC(C(=O)N/N=C/c2ccccc2)C1,.,.,.,.,.,/,/
SMILES,MrgX1 antag,MrgX1 agonist,RGS4 block,MrgX1 PAM,RGS4 pot,RGS4 activ val,RGS4 act ctr
Cc1nc(SCC(=O)N2CCN(c3ccccc3)CC2)c2oc3ccccc3c2n1,.,.,.,.,-9.3,80,.
O=C(On1c(-c2ccccc2)nc2ccccc2c1=O)c1ccco1,.,.,.,.,-8.11,/,/
Cc1ccc(C(C[N+](=O)[O-])c2c(N)n(C)c(=O)n(C)c2=O)cc1 (stereo not given),.,.,.,.,.,/,/
CCCCC(=O)NS(=O)(=O)c1ccc(NS(C)(=O)=O)cc1,.,.,.,.,.,/,/
Cc1ccc(OCc2cc(C(=O)N3CCc4sccc4C3)no2)cc1C,.,.,.,.,-7.7,81,44
COc1ccc2[nH]cc(/C=C/c3cc[n+](C)cc3)c2c1,-7.9,.,.,.,.,/,/
O=C(NCc1ccc(F)cc1)C(c1ccccc1)N(CC1CCCO1)C(=O)Cn1nnc2ccccc21 (stereo not given),.,.,.,.,.,/,/
CC(=O)NCCNC(=O)c1ccc(CSc2nc3ccccc3s2)cc1,.,.,.,.,.,/,/
CCN(CC)CCCNC(=O)c1cc2c(Cl)nc3ccccc3c2s1,.,.,.,.,-7.7,68.0,83.8
COc1ccccc1NC(=O)N1CCCC(CNC(=O)c2ccccc2Cl)C1 (stereo not given),.,.,.,.,.,/,/
COc1ccc2c(c1)C=C([C@@H]1C[C@H]3CN(c4ccccc4)C(=O)[C@]34CCCN14)CO2,.,.,.,.,-10.3,69.5,83.8
CC1CCN(CCCOc2ccc(OCc3ccccc3)cc2)CC1,.,.,.,.,-10,92,78
CC(C)Nc1ccc(Cl)cc1[N+](=O)[O-],.,.,.,.,.,/,/
O=C(NCc1ccncc1)c1ccccc1Nc1ccc(SC(F)F)cc1,.,.,.,.,-8.9,92,85
CCOc1ccc(NC(=O)CN2CCN(C(=O)C3CCCO3)CC2)cc1 (stereo not given),.,.,.,.,.,/,/
CCOc1ccccc1N1CCN(c2ncnc3scc(-c4ccc(OC)cc4)c23)CC1,.,.,.,.,-10.7,90.5,43.3
Cc1sc2nc(SCC(=O)NCc3ccco3)n(C)c(=O)c2c1C,.,.,.,.,.,/,/
CCOC(=O)c1sc2nc(C)nc(NC3CCC(O)CC3)c2c1C (stereo not given),.,.,.,.,.,/,/
O=C(CSCc1ccco1)c1ccc(Cl)s1,.,.,.,.,.,/,/
CCOC(=O)c1cnc2ccccc2c1NCc1ccco1,.,.,.,.,-9.74,94.0,92.3
